PKA-R2B act: PKA-R2B complex activation; AID 504700; P22694+P31323; PKA-R2B holoenzyme dissociation, Cy5-IP20 fluorescence polarization; R2B truncated from residue 108, S112A mutant; 0% DMSO only, 100% 113 µM cGMP; 0.079% of 340,000 active; activation, % at 11.4 µM;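 active means activation above a cutoff set at the mean over all compounds plus 3 SD, cut at about 18% in these data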;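 further: higher means more holoenzyme dissociation and a rise in polarization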
CAL PDZ FP-1: inhibitors of human CAL PDZ peptide binding; 0.02% of 330,000 active; inhibition, % at 20 µM; AID 504414; Q9HD26; purified CAL PDZ, TMR-peptide fluorescence polarization, 1 h;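 active means highest replicate inhibition of at least 40%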
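Assay system – tagged CAL PDZ protein CerCALP, purified · Timing – 1 h at RT · Compound – single point, 20 µM · Measured by – fluorescence polarization from S- and P-plane intensities, G-factor corrected · Evaluation – inhibition from polarization loss · Probe or stimulus – TMR reporter peptide T*-PRC34 · Buffer or medium – pH 7.4 phosphate-saline buffer, reducing agent, detergent, IgG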
CAL PDZ FP-2: blocks peptide binding to the human CAL PDZ domain | Q9HD26 | purified CAL PDZ, TMR-peptide fluorescence polarization, 1 h | inhibition, % at 24.9 µM | 0.92% of 300,000 active;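 active means mean inhibition of at least 30% with at least half of replicates also reaching 30%; inconclusive means no clear call, values can overlap the other calls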
PKA-R1A activ: activators of PKA-R1A complex | PKA-R1A dissociation, Cy5-IP20 fluorescence polarization; scaled: DMSO 0%, 113 µM cGMP 100% | activation, % at 11.4 µM | 0.083% of 340,000 active;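 active means percent activation above the mean of all tested compounds plus 3 SD, cut at about 19% in these data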;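 further: higher means more PKAc released from R1A so a rise in polarization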
dFosB act-1: mouse delta FosB homodimer activation. P13346. purified delta FosB, TAMRA-CDK5 oligo fluorescence polarization; percent of positive-control signal above neutral wells. activation, % at 25 µM. 0.99% of 340,000 active;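 active means mean activation above about 17%, with every replicate also reaching it, limit read from the data, passing the limit was not always enough; inconclusive means only one of the two conditions met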
Target sequence (P13346 whole entry, looked up): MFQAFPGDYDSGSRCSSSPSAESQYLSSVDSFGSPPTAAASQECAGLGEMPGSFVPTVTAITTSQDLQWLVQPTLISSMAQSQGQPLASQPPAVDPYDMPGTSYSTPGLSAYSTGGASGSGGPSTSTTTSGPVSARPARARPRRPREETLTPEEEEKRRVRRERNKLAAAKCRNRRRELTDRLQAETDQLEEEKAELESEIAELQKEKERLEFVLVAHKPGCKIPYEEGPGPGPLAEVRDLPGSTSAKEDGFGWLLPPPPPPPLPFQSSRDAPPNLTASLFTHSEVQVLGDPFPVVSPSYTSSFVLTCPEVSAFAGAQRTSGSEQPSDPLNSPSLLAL
NTR1 ag: NTR1 (human) agonism | NTR1-U2OS beta-arrestin-GFP spot imaging, agonist mode | activation, % at 20 µM | 0.17% of 330,000 active | P30989 | AID 493036;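 active means activation at or above 40% of the spot to cytoplasm intensity ratio, with at least 20 cells analyzed; inconclusive means wells under 20 cells, flagged as cytotoxic or low count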
dFosB act-2: enhances mouse delta FosB homodimer binding to DNA; shares compounds with dFosB act-1; purified delta FosB, TAMRA-CDK5 oligo fluorescence polarization; normalised: neutral wells 0, positive control 100; activation, % at 24.9 µM; 2,400 tested, under 10 active;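 active means highest replicate activation at or above 34% and every replicate reaching that threshold; inconclusive means meets only one of the two criteria; inactive means meets neither criterion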;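 further: higher polarization means more probe DNA bound by delta FosB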
A number is an active result. Sampled rows, rich in hits. Any-hit rate of the full collection: about 2%.

COc1ccc(COC(=O)c2ccc(S(=O)(=O)N3CCC(C)CC3)cc2)cc1 was read as PKA-R2B act inactive, CAL PDZ FP-1 inactive, CAL PDZ FP-2 inactive, PKA-R1A activ inactive, dFosB act-1 19, NTR1 ag inactive and dFosB act-2 inactive.
O=C(Nc1ccc(Cl)c(S(=O)(=O)N2CCCC2)c1)c1cc(=O)[nH]c2ccccc12 was read as PKA-R2B act inactive, CAL PDZ FP-1 inactive, CAL PDZ FP-2 inactive, PKA-R1A activ inactive, dFosB act-1 inactive and NTR1 ag inactive.
Nc1nc(CSC(=S)N2CCCCC2)nc(Nc2ccccc2)n1 was read as PKA-R2B act inactive, CAL PDZ FP-1 inactive, CAL PDZ FP-2 inactive, PKA-R1A activ inactive, dFosB act-1 inactive and NTR1 ag inactive.
`CCCCc1nnc(NC(=O)CCS(=O)(=O)c2ccc(Cl)cc2)s1` gave PKA-R2B act inactive, CAL PDZ FP-1 inactive, CAL PDZ FP-2 inactive, PKA-R1A activ inactive, dFosB act-1 24, NTR1 ag inactive and dFosB act-2 inactive.
CC(=O)c1c(C)[nH]c(C(=O)OCc2c(F)cccc2Cl)c1C was read as PKA-R2B act inactive, CAL PDZ FP-1 inactive, CAL PDZ FP-2 inactive, PKA-R1A activ inactive, dFosB act-1 21.5, NTR1 ag inactive and dFosB act-2 inactive.
COc1ccc(C(=O)CCS(=O)(=O)c2ccc(C)cc2)cc1OC was read as PKA-R2B act inactive, CAL PDZ FP-1 inactive, CAL PDZ FP-2 inactive, PKA-R1A activ inactive, dFosB act-1 inactive and NTR1 ag inactive.
COc1ccc(-c2cc3c(=O)n(CC(=O)Nc4ccc(C(C)=O)cc4)ncn3n2)cc1 was read as PKA-R2B act inactive, CAL PDZ FP-1 inactive, CAL PDZ FP-2 inactive, PKA-R1A activ inactive, dFosB act-1 74, NTR1 ag inactive and dFosB act-2 inactive.
Screening Cc1sc(NC(=O)C2CC(=O)N(Cc3ccco3)C2)nc1-c1ccccc1 (centres undefined) returned PKA-R2B act inactive and PKA-R1A activ inactive.
COC(=O)c1sc(NC(=O)c2cccc([N+](=O)[O-])c2)c(C(N)=O)c1C was read as PKA-R2B act inactive, CAL PDZ FP-1 inactive, CAL PDZ FP-2 inactive, PKA-R1A activ inactive, dFosB act-1 inactive and NTR1 ag inactive.
For COC(=O)[C@H](CCSC)NC(=O)Cn1cnc(C(=O)Nc2ccc(C)c(C)c2)n1 the results were PKA-R2B act inactive, CAL PDZ FP-1 inactive, CAL PDZ FP-2 inactive, PKA-R1A activ inactive, dFosB act-1 inactive and NTR1 ag inactive.
Screening O=C(Nc1ccc(S(=O)(=O)Nc2cnc3ccccc3n2)cc1)c1cccc(OC(F)F)c1 returned PKA-R2B act inactive, CAL PDZ FP-1 inactive, CAL PDZ FP-2 inactive, PKA-R1A activ inactive, dFosB act-1 57, NTR1 ag inactive and dFosB act-2 inactive.
CCc1ccc(NC(=O)CSc2nc3ncc(Br)cc3[nH]2)cc1 was read as PKA-R2B act inactive, CAL PDZ FP-1 inactive, CAL PDZ FP-2 inactive, PKA-R1A activ inactive, dFosB act-1 19, NTR1 ag inactive and dFosB act-2 inactive.
For O=C(Nc1nc(-c2nc3ccccc3s2)cs1)c1ccc(S(=O)(=O)N2CCOCC2)cc1 the results were PKA-R2B act inactive, CAL PDZ FP-1 inactive, CAL PDZ FP-2 inactive, PKA-R1A activ inactive, dFosB act-1 33, NTR1 ag inactive and dFosB act-2 inactive.
Screening CCCCCN1CC(=O)N2[C@@H](Cc3c([nH]c4ccccc34)C2(C)C)C1=O returned PKA-R2B act inactive, CAL PDZ FP-1 inactive, CAL PDZ FP-2 inactive, PKA-R1A activ inactive, dFosB act-1 inactive and NTR1 ag inactive.
CC(OC(=O)Cc1ccc(Br)cc1)C(=O)NC1CCCC1 (centres undefined) was read as PKA-R2B act inactive, CAL PDZ FP-1 inactive, PKA-R1A activ inactive, dFosB act-1 inactive and NTR1 ag inactive.
For COc1ccc(-c2csc(NC(=S)NC(=O)c3ccco3)n2)cc1 the results were PKA-R2B act inactive, CAL PDZ FP-1 inactive, CAL PDZ FP-2 inactive, PKA-R1A activ inactive, dFosB act-1 47, NTR1 ag inactive and dFosB act-2 inactive.
CNc1nc(N/N=C/c2ccc([N+](=O)[O-])cc2)nc(Nc2ccccc2)n1 was read as PKA-R2B act inactive, CAL PDZ FP-1 inactive, CAL PDZ FP-2 inactive, PKA-R1A activ inactive, dFosB act-1 41, NTR1 ag inactive and dFosB act-2 inactive.
c1ccc2scnc2c1 was read as PKA-R2B act inactive, CAL PDZ FP-1 inactive, CAL PDZ FP-2 inactive, PKA-R1A activ inactive and dFosB act-1 inactive.
CC(C)c1c(C(=O)N/N=C/c2ccc3c(c2)OCO3)nnn1-c1nonc1N was read as PKA-R2B act inactive, CAL PDZ FP-1 inactive, CAL PDZ FP-2 inactive, PKA-R1A activ inactive, dFosB act-1 inactive and NTR1 ag inactive.
Screening C#CCOCCOCCOCCNc1nc(N2CCN(C(=O)[C@H](CCCCN)n3cc([C@@H](N)C(C)CC)nn3)CC2)nc(N2CCN(C(=O)[C@H](CCCCN)n3cc([C@@H](N)CO)nn3)CC2)n1 (some centres undefined) returned NTR1 ag inactive.
`Cc1cccc(C)c1NC(=O)c1ccc([N+](=O)[O-])s1` gave PKA-R2B act inactive, CAL PDZ FP-1 inactive, CAL PDZ FP-2 inactive, PKA-R1A activ inactive, dFosB act-1 inactive and NTR1 ag inactive.
For COc1cc(/C=C2\SC(=O)N(CC(=O)Nc3ccccc3F)C2=O)cc(Cl)c1O the results were PKA-R2B act inactive, CAL PDZ FP-1 inactive, CAL PDZ FP-2 inactive, PKA-R1A activ inactive, dFosB act-1 inactive and NTR1 ag inactive.
CCc1cccc(NC(=O)COC(=O)/C=C/c2cccs2)c1 was read as PKA-R2B act inactive, CAL PDZ FP-1 inactive, CAL PDZ FP-2 inactive, PKA-R1A activ inactive, dFosB act-1 inactive and NTR1 ag inactive.
For COc1ccc(Cl)cc1NC(=O)C1Cc2ccccc2CN1S(C)(=O)=O (centres undefined) the results were PKA-R2B act inactive, CAL PDZ FP-1 inactive, CAL PDZ FP-2 inactive, PKA-R1A activ inactive, dFosB act-1 inactive and NTR1 ag inactive.
For O=C(CN1C(=O)COc2ccc(Cl)cc21)Nc1nccs1 the results were PKA-R2B act inactive, CAL PDZ FP-1 inactive, CAL PDZ FP-2 inactive, PKA-R1A activ inactive, dFosB act-1 20, NTR1 ag inactive and dFosB act-2 inactive.
Screening COc1ccc(OC)c(-c2csc(N(C)C(=O)c3ccco3)n2)c1 returned PKA-R2B act inactive, CAL PDZ FP-1 inactive, PKA-R1A activ inactive, dFosB act-1 19, NTR1 ag inactive and dFosB act-2 inactive.
`N#CCC(=O)N/N=C/c1cn(Cc2ccc(Cl)c(Cl)c2)c2ccccc12` gave PKA-R2B act inactive, CAL PDZ FP-1 inactive, CAL PDZ FP-2 inactive, PKA-R1A activ inactive, dFosB act-1 51, NTR1 ag inactive and dFosB act-2 inactive.
